Laboratory results: ChEMBL document CHEMBL4376812 (J Med Chem, 2019)

Tests used:
[1] = molecular target: Tyrosine-protein kinase JAK2 (Homo sapiens, UniProt O60674); assay: Inhibition of JAK2 in GM-CSF-stimulated human TF-1 cells; type: cell-based
[2] = molecular target: T1, Tyrosine-protein kinase JAK3 (Homo sapiens, UniProt P52333); assay: Inhibition of fluorescein labeled probe binding to human recombinant JAK3 JH1 domain incubated for 1 hr by HTRF assay
T1 sequence (P52333 whole entry): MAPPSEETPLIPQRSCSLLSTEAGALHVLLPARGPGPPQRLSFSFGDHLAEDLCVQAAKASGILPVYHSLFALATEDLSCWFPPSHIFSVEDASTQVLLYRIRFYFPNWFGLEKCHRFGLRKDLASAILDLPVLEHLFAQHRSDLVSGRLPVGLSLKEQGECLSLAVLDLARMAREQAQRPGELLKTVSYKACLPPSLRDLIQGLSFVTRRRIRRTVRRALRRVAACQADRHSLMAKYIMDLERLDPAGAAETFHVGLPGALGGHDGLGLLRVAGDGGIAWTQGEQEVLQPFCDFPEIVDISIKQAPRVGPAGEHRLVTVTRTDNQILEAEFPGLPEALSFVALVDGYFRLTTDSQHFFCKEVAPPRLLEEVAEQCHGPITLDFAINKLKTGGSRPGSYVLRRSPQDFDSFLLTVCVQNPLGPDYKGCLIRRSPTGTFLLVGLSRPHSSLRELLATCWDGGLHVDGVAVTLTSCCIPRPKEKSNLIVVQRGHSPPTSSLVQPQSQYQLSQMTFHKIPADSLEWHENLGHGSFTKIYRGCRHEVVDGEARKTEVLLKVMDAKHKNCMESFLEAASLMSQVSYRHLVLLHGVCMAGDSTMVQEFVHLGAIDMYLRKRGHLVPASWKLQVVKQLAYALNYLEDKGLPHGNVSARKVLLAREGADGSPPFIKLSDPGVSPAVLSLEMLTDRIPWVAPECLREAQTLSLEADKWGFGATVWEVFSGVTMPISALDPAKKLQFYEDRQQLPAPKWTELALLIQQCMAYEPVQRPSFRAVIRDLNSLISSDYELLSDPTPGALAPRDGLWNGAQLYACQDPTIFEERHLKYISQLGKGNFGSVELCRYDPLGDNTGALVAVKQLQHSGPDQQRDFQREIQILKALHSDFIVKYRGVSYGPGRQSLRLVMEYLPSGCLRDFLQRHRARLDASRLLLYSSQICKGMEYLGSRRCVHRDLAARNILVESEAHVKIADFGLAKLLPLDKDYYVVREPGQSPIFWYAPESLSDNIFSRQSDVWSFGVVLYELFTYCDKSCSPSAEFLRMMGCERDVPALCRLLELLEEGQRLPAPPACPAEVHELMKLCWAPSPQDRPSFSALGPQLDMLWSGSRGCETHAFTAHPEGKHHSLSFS
Procedure, shortened: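 HTRF competition binding assay: displacement of a fluorescent probe from human recombinant JAK3 JH1 domain. IC50 for 50% inhibition of HTRF signal derived by nonlinear regression.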

[3] = molecular target: JAK3/JAK1 (Homo sapiens, UniProt P23458+P52333); assay: Inhibition of JAK1/JAK3 in human PBMC assessed as decrease in IL2-induced STAT5 phosphorylation in CD3+ T cells preincubated for 1 hr followed by stimulation with IL2 for 15 mins by flow cytometry; type: cell-based
Chain of JAK3/JAK1 (P23458 whole entry, one chain of several): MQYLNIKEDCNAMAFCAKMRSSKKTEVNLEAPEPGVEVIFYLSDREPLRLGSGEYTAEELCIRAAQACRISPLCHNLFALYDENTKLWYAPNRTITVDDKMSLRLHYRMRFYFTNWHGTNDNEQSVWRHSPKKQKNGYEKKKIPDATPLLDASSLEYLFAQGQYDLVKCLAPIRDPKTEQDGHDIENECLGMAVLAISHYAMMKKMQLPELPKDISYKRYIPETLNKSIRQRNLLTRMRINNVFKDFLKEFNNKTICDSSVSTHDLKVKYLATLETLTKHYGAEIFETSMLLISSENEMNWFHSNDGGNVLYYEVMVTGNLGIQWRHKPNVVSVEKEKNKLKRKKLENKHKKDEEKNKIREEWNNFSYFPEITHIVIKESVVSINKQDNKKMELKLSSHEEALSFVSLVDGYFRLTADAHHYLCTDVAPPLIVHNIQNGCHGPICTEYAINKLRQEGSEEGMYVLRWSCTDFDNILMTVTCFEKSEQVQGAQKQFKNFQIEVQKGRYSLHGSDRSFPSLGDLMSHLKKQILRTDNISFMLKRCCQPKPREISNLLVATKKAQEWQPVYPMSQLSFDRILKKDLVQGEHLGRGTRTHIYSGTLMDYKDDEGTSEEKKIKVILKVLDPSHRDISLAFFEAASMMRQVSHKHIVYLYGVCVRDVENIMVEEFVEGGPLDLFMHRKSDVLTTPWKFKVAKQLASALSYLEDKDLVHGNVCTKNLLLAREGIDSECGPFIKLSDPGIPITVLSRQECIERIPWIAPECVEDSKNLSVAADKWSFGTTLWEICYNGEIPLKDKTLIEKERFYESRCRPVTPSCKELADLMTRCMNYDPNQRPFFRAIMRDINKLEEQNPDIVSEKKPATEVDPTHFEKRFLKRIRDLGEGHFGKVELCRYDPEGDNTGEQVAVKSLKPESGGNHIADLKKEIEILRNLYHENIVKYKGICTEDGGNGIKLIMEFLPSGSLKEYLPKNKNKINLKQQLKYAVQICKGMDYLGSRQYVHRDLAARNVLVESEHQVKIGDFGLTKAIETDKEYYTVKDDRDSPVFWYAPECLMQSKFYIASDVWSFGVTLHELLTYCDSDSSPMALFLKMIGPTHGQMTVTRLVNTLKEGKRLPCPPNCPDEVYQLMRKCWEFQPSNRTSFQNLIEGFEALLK
Procedure, shortened: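 Human cytokine signalling assay: IL-2 stimulation (JAK1/JAK3), with STAT5 phosphorylation in CD3⁺ T-cells measured as the end point. Read as IC50; mean of at least three separate experiments.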

Chain of Tyrosine-protein kinase JAK2 (O60674 whole entry, the tested form may be a part): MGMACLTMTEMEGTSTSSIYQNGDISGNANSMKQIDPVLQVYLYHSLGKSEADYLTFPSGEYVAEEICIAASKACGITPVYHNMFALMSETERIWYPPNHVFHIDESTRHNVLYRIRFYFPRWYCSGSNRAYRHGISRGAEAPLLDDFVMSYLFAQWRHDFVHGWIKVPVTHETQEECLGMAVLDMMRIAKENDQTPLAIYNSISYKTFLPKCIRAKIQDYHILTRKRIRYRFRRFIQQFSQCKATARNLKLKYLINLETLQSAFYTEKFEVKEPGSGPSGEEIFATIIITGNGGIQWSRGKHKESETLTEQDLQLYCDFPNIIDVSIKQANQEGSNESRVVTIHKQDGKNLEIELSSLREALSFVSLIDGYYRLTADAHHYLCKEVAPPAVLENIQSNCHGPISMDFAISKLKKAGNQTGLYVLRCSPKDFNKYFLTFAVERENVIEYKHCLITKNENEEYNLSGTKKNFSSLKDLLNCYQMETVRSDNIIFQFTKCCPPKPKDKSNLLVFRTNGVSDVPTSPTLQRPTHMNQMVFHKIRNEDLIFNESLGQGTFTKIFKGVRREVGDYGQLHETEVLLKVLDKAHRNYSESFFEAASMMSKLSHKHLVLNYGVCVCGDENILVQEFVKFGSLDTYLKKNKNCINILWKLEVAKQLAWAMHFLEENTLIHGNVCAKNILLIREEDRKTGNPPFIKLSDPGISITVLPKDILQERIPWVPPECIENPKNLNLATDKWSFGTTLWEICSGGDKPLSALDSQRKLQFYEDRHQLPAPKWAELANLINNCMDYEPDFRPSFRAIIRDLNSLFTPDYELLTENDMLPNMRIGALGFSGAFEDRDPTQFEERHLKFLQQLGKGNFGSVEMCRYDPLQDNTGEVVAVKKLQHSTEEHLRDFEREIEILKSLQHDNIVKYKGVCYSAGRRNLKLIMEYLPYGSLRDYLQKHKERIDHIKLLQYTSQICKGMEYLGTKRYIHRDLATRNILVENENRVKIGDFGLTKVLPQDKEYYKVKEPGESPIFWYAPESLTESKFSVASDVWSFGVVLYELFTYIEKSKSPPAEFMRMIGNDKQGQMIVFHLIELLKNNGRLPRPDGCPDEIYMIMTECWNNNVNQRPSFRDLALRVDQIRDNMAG

IC50 [1]: 2.7 µM
IC50 [2]: > 10 µM
IC50 [3]: 5.7 µM
Structure (SMILES): [2H]C([2H])([2H])NC(=O)c1nnc(Nc2ccccn2)cc1Nc1ccccc1S(C)(=O)=O
